The text below walks through data of the array DNA melting data of Ke et al. (doi:10.1101/2024.01.08.574731).

Data set [1] in a line: folding enthalpy; higher = less favourable; fluorescence melt of hairpins on a sequencing array, two-state fit. To be noted: sodium 0.088 M. The method, boiled down: (§1)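 Hairpins were imaged by Cy3 fluorescence on a sequenced MiSeq flow cell with annealed Cy3 and quencher oligos, in 50 mM Na-HEPES pH 8.0, 25 mM NaCl, in 2.5 °C steps up to 60 °C. Bootstrapped two-state fits of normalised signals gave melting temperature and folding enthalpy. Four replicates were combined by inverse variance, and fitted temperatures were raised by 9.35 °C to match UV melts.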

Data set [2] in a line: melting temperature; fluorescence melt of hairpins on a sequencing array, two-state fit, raised by 9.35 °C to match UV melts. To be noted: sodium 0.088 M. The method, boiled down:
as §1

In the case of GATCTACTCTTAGATC ((((((....)))))), the folding enthalpy in data set [1] is -29.7 kcal/mol. Also, the Tm in data set [2] was 41.1 °C.

Consider GATCTACTGGTAGATC ((((((....)))))), for which the folding enthalpy in data set [1] was -43.6 kcal/mol. The Tm in data set [2] is 52.8 °C.

Turning to GATCTACTTATAGATC ((((((....)))))), the folding enthalpy in data set [1] is -29.4 kcal/mol. Besides, in data set [2], the Tm is 43 °C.

With GATCTACTTGTAGATC ((((((....)))))), the folding enthalpy in data set [1] is -41.1 kcal/mol. Also, the Tm in data set [2] is 56.2 °C.

Turning to GATCTACTTTTAGATC ((((((....)))))), in data set [1], the folding enthalpy is -33.1 kcal/mol. Moreover, the Tm in data set [2] is 39.8 °C.

With GATCTAGAATAGATC ((((((...)))))), the folding enthalpy in data set [1] is -37.4 kcal/mol. Further, in data set [2], the Tm was 49.9 °C.

As to GATCTAGACCTAGATC ((((((....)))))), in data set [1], the folding enthalpy is -32.8 kcal/mol. For the same sequence, the Tm in data set [2] was 47.2 °C.

Consider GATCTAGACTTAGATC ((((((....)))))), for which the folding enthalpy in data set [1] was -39.3 kcal/mol. Besides, in data set [2], the Tm was determined as 47 °C.

Regarding GATCTAGAGGTAGATC ((((((....)))))), the folding enthalpy in data set [1] is -24.4 kcal/mol. For the same sequence, the Tm in data set [2] stood at 35.1 °C.

For the sequence GATCTAGATGTAGATC ((((((....)))))), the folding enthalpy in data set [1] was -27.9 kcal/mol. For the same sequence, in data set [2], the Tm worked out at 39.8 °C.

Take GATCTAGATTAGATC ((((((...)))))): in data set [1], the folding enthalpy was -26.3 kcal/mol. Further, the Tm in data set [2] is 36.2 °C.

Take GATCTAGCAATAGATC ((((((....)))))): in data set [1], the folding enthalpy is -39.6 kcal/mol. Further, the Tm in data set [2] turned out to be 47.6 °C.

Consider GATCTAGCATTAGATC ((((((....)))))), for which, in data set [1], the folding enthalpy is -43.5 kcal/mol. The Tm in data set [2] worked out at 47.6 °C.

As for GATCTAGCCCTAGATC ((((((....)))))), in data set [1], the folding enthalpy was -37 kcal/mol. For the same sequence, in data set [2], the Tm was 45.6 °C.

In the case of GATCTAGCGTAGATC ((((((...)))))), the folding enthalpy in data set [1] was -29.1 kcal/mol. The Tm in data set [2] is 37.7 °C.

Regarding GATCTAGCGTTAGATC ((((((....)))))), in data set [1], the folding enthalpy was -31.1 kcal/mol. The Tm in data set [2] turned out to be 39.7 °C.

On to GATCTAGCTCTAGATC ((((((....)))))), for which the folding enthalpy in data set [1] was -33.1 kcal/mol. In addition, the Tm in data set [2] came out at 45.2 °C.

In the case of GATCTAGGAAACTAGACC (.(((((....))))).), in data set [1], the folding enthalpy was -14.8 kcal/mol. Besides, the Tm in data set [2] stood at 29.3 °C.

GATCTAGGAAACTAGGTC ((.((((....)))).)): in data set [1], the folding enthalpy was -34.3 kcal/mol. Further, the Tm in data set [2] was found to be 38.6 °C.

Regarding GATCTAGGAGTAGATC ((((((....)))))), in data set [1], the folding enthalpy was -30.2 kcal/mol. Besides, the Tm in data set [2] amounted to 40.4 °C.

For GATCTAGGCATAGATC ((((((....)))))), in data set [1], the folding enthalpy is -36.9 kcal/mol. For the same sequence, the Tm in data set [2] is 48.8 °C.

GATCTAGGCTTAGATC ((((((....)))))): in data set [1], the folding enthalpy is -38.4 kcal/mol. In addition, the Tm in data set [2] was found to be 46.6 °C.

Take GATCTAGTACTAGATC ((((((....)))))): the folding enthalpy in data set [1] is -51.4 kcal/mol. Also, in data set [2], the Tm stood at 48.7 °C.

As for GATCTAGTATTAGATC ((((((....)))))), the folding enthalpy in data set [1] was -37.5 kcal/mol. The Tm in data set [2] was 47.1 °C.

Consider GATCTAGTTATAGATC ((((((....)))))), for which the folding enthalpy in data set [1] was -33.8 kcal/mol. In data set [2], the Tm is 48.9 °C.

As to GATCTAGTTTTAGATC ((((((....)))))), the folding enthalpy in data set [1] is -32.3 kcal/mol. The Tm in data set [2] worked out at 42.3 °C.

For the sequence GATCTATAATAGATC ((((((...)))))), the folding enthalpy in data set [1] is -21.8 kcal/mol. Also, the Tm in data set [2] worked out at 38.3 °C.

With GATCTATCATAGATC ((((((...)))))), the folding enthalpy in data set [1] was -28 kcal/mol. The Tm in data set [2] turned out to be 40.1 °C.

On to GATCTATCGATAGATC ((((((....)))))), for which, in data set [1], the folding enthalpy is -44.3 kcal/mol. The Tm in data set [2] turned out to be 48 °C.

Consider GATCTATCGTAGATC ((((((...)))))), for which the folding enthalpy in data set [1] is -12.9 kcal/mol. Further, in data set [2], the Tm turned out to be 38.4 °C.

In the case of GATCTATCGTTAGATC ((((((....)))))), in data set [1], the folding enthalpy was -19.4 kcal/mol. The Tm in data set [2] amounted to 37.8 °C.

Take GATCTATCTATAGATC ((((((....)))))): in data set [1], the folding enthalpy is -38 kcal/mol. In data set [2], the Tm is 47.4 °C.

GATCTATGATTAGATC ((((((....)))))): the folding enthalpy in data set [1] was -31.9 kcal/mol. Also, the Tm in data set [2] worked out at 39.8 °C.

GATCTATGCATAGATC ((((((....)))))): the folding enthalpy in data set [1] was -43.4 kcal/mol. For the same sequence, the Tm in data set [2] stood at 49.9 °C.

With GATCTATGCTTAGATC ((((((....)))))), the folding enthalpy in data set [1] was -35.8 kcal/mol. For the same sequence, the Tm in data set [2] is 44.5 °C.

With GATCTATGTCTAGATC ((((((....)))))), the folding enthalpy in data set [1] was -26.6 kcal/mol. The Tm in data set [2] is 38.5 °C.

Turning to GATCTATGTTAGATC ((((((...)))))), the folding enthalpy in data set [1] is -27.7 kcal/mol. The Tm in data set [2] turned out to be 41.3 °C.

For the sequence GATCTATTCGTAGATC ((((((....)))))), in data set [1], the folding enthalpy was -33.5 kcal/mol. In addition, the Tm in data set [2] was found to be 44.8 °C.

For GATCTATTTATAGATC ((((((....)))))), the folding enthalpy in data set [1] was -48.6 kcal/mol. The Tm in data set [2] worked out at 51.8 °C.

Take GATCTATTTCTAGATC ((((((....)))))): in data set [1], the folding enthalpy was -30.2 kcal/mol. Also, the Tm in data set [2] turned out to be 38.9 °C.

In the case of GATCTATTTTTAGATC ((((((....)))))), the folding enthalpy in data set [1] was -42.5 kcal/mol. In addition, the Tm in data set [2] amounted to 44.3 °C.

As to GATCTCAAAAGAGATC ((((((....)))))), in data set [1], the folding enthalpy was -29.8 kcal/mol. Besides, the Tm in data set [2] was found to be 48.5 °C.

Regarding GATCTCAAACGAGATC ((((((....)))))), the folding enthalpy in data set [1] is -41.4 kcal/mol. Moreover, in data set [2], the Tm is 50.2 °C.

GATCTCAACGAGATC ((((((...)))))): the folding enthalpy in data set [1] is -35.5 kcal/mol. For the same sequence, in data set [2], the Tm stood at 55.8 °C.

As for GATCTCAAGGGAGATC ((((((....)))))), the folding enthalpy in data set [1] was -28.6 kcal/mol. The Tm in data set [2] was found to be 50.8 °C.

As to GATCTCACTCGAGATC ((((((....)))))), the folding enthalpy in data set [1] is -50.8 kcal/mol. For the same sequence, in data set [2], the Tm worked out at 52.1 °C.

For GATCTCACTTGAGATC ((((((....)))))), the folding enthalpy in data set [1] is -39 kcal/mol. In addition, the Tm in data set [2] is 54.1 °C.

With GATCTCAGAGGAGATC ((((((....)))))), in data set [1], the folding enthalpy is -32.9 kcal/mol. In data set [2], the Tm was 50.8 °C.

As to GATCTCAGATGAGATC ((((((....)))))), the folding enthalpy in data set [1] was -36.3 kcal/mol. The Tm in data set [2] came out at 52.5 °C.

Consider GATCTCAGTGAGATC ((((((...)))))), for which the folding enthalpy in data set [1] was -31.9 kcal/mol. The Tm in data set [2] came to 53.1 °C.

As for GATCTCAGTTGAGATC ((((((....)))))), the folding enthalpy in data set [1] was -34.5 kcal/mol. Also, the Tm in data set [2] stood at 54.2 °C.

For the sequence GATCTCATAGAGATC ((((((...)))))), the folding enthalpy in data set [1] was -38.3 kcal/mol. For the same sequence, the Tm in data set [2] came out at 55.2 °C.

Regarding GATCTCATCGGAGATC ((((((....)))))), in data set [1], the folding enthalpy is -36.1 kcal/mol. In data set [2], the Tm came to 52.8 °C.

Regarding GATCTCATGGGAGATC ((((((....)))))), the folding enthalpy in data set [1] was -37 kcal/mol. Moreover, in data set [2], the Tm was determined as 54 °C.

Consider GATCTCATTAGAGATC ((((((....)))))), for which, in data set [1], the folding enthalpy is -35 kcal/mol. For the same sequence, the Tm in data set [2] was 57.1 °C.

With GATCTCCAAAGAGATC ((((((....)))))), the folding enthalpy in data set [1] is -35.6 kcal/mol. In data set [2], the Tm was found to be 52.5 °C.

Regarding GATCTCCACAGAGATC ((((((....)))))), in data set [1], the folding enthalpy is -32.4 kcal/mol. The Tm in data set [2] was 55.7 °C.
